Reference: ChEMBL document CHEMBL5649170, “Sustained microglial depletion with CSF1R inhibitor impairs parenchymal plaque development in an Alzheimer's disease model” (Nat Commun, 2019)

Legend:
[1] = biological target: Homeodomain-interacting protein kinase 2 (Homo sapiens, UniProt Q9H2X6); assay: Inhibition of HIPK2 (unknown origin)
[2] = biological target: Beta-adrenergic receptor kinase 1 (Homo sapiens, UniProt P25098); assay: Inhibition of ADRBK1 (unknown origin)
[3] = Oral bioavailability in dog at 45 mg/kg administered as single via gavage; type: ADME, organism-based, Canis lupus familiaris; settings: in vivo
[4] = Effect on Hexb gene expression in wild type mouse thalamus at 1200 ppm administered as rodent chow starting from 1.5 months and measured after 7 months by RNA-Seq analysis (reference value: 45.201 to 52.726 RPKM); type: functional; settings: route po, time 5.5 months, 4015 h
[5] = Effect on Gls gene expression in wildtype mouse hippocampus assessed as percent change in Reads Per kilo base per Million mapped reads at 1200 ppm administered as rodent chow starting from 1.5 months and measured after 7 months by RNA-Seq analysis (reference value: 89.231 to 109.618 %); type: functional; settings: route po, time 5.5 months, 4015 h
[6] = biological target: G protein-coupled receptor kinase 5 (Homo sapiens, UniProt P34947); assay: Inhibition of GRK5 (unknown origin)
[7] = biological target: T1, Macrophage colony-stimulating factor 1 receptor (Mus musculus) (UniProt P09581); assay: In vivo inhibition of CSF1R in wildtype mouse assessed as number of S100bteta positive cells per FOV in […] cortex at 1200 ppm administered as rodent chow for 10 to 24 weeks by immunolabelling based confocal microscopic analysis (reference value: 296 to 337); type: functional; settings: route po, time 10-24 weeks
T1 sequence (whole entry): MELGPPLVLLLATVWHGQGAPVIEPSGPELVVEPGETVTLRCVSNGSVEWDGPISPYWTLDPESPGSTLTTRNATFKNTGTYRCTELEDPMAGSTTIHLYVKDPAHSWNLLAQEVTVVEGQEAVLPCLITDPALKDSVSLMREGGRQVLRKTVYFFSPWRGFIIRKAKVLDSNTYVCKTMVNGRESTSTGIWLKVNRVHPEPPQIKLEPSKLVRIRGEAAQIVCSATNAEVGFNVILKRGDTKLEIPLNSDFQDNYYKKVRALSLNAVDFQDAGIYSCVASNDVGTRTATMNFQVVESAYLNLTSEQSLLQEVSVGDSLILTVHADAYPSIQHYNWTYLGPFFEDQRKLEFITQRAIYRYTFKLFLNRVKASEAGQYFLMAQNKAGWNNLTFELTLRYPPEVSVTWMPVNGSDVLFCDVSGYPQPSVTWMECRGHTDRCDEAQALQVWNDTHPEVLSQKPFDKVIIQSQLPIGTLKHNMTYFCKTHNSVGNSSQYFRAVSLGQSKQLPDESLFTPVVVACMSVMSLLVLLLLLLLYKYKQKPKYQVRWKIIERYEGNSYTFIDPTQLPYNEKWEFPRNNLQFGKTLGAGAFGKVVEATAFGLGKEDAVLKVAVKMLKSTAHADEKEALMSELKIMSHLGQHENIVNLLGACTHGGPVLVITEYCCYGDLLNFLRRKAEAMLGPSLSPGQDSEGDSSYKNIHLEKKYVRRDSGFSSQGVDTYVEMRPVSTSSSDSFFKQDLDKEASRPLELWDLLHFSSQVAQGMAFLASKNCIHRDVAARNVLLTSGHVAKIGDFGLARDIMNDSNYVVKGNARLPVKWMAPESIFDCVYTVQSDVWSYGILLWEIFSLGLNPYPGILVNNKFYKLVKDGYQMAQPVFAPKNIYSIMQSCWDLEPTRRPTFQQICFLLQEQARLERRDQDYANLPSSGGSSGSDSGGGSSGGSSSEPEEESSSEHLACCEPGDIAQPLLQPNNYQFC

Mus musculus [8] = assay: Antialzheimer activity in 5XFAD mouse assessed as number of Iba1 positive cells per FOV in subiculum at 1200 ppm administered as rodent chow starting from 1.5 months and measured after 7 months by immunolabeling based confocal microscopic analysis (reference value: 1284 to 1582); type: functional; settings: route po, time 5.5 months, 4015 h
[9] = Effect on Ctsz gene expression in wild type mouse thalamus at 1200 ppm administered as rodent chow starting from 1.5 months and measured after 7 months by RNA-Seq analysis (reference value: 13.234 to 17.920 RPKM); type: functional; settings: route po, time 5.5 months, 4015 h
[10] = biological target: Vascular endothelial growth factor receptor 3 (Homo sapiens, UniProt P35916); assay: Inhibition of FLT4 (unknown origin)
[11] = AUC (0 to infinity) in female rat at 1.13 mg/kg, iv administered as single dose; type: ADME, organism-based; settings: in vivo
Mus musculus [12] = assay: Antialzheimer activity in 5XFAD mouse assessed as number of Iba positive cells per FOV in somatosensory cortex at 1200 ppm administered as rodent chow starting from 1.5 months and measured after 4 months (reference value: 192 to 604); type: functional; settings: route po, time 2.5 months, 1825 h
[13] = biological target: Tyrosine-protein kinase receptor TYRO3 (Homo sapiens, UniProt Q06418); assay: Inhibition of TYRO3 (unknown origin)
Sequence of Tyrosine-protein kinase receptor TYRO3 (Q06418 whole entry): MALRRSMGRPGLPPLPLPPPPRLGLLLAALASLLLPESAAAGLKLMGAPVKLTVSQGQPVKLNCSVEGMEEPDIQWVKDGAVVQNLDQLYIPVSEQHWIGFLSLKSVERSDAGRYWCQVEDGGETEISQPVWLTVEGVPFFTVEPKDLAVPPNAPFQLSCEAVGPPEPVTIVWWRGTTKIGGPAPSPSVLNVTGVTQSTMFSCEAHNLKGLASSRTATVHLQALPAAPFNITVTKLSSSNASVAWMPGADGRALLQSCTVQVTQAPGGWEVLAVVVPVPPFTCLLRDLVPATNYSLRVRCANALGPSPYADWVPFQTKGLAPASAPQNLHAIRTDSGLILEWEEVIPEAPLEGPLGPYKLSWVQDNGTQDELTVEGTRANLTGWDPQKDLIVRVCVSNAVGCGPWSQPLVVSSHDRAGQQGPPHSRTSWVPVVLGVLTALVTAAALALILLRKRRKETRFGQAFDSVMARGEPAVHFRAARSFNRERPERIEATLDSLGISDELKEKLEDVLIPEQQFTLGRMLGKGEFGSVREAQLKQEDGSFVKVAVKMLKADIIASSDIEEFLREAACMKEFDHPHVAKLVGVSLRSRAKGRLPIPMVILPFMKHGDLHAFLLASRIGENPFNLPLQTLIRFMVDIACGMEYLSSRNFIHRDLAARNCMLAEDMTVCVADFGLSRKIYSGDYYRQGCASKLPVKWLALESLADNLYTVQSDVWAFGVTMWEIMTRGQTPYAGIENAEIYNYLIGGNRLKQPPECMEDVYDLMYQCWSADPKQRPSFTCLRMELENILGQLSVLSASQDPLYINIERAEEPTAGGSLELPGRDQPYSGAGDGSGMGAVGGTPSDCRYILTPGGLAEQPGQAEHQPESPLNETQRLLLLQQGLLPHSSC

[14] = biological target: Mitogen-activated protein kinase kinase kinase kinase 2 (Homo sapiens, UniProt Q12851); assay: Inhibition of MAP4K2 (unknown origin)
Sequence of Mitogen-activated protein kinase kinase kinase kinase 2 (Q12851 whole entry): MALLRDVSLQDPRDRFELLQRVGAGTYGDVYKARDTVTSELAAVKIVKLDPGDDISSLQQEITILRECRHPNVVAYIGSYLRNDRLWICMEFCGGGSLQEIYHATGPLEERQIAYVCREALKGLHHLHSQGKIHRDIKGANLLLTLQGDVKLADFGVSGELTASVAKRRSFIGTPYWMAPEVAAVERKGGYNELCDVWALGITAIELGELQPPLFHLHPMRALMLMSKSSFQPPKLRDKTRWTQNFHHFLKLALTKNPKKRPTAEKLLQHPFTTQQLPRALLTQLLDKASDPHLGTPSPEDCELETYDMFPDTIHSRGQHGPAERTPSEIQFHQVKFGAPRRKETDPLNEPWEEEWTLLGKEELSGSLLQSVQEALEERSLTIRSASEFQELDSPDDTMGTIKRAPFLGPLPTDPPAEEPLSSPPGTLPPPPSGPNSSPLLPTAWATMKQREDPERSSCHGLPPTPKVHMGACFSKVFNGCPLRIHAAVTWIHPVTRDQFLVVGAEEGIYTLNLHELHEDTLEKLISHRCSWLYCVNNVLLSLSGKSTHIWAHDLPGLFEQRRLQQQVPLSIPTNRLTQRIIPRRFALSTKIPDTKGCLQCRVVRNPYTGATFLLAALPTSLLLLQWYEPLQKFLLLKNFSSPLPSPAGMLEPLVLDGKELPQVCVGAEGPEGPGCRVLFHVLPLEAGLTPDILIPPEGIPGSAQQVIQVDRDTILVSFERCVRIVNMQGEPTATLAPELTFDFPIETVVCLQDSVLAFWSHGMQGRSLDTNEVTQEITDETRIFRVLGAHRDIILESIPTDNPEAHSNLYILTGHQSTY

[15] = Prevention of Chrm3 gene downregulation in 5XFAD mouse hippocampus assessed as percent change in Reads Per kilo base per Million mapped reads at 1200 ppm administered as rodent chow starting from 1.5 months and measured after 7 months by RNA-Seq analysis (reference value: 46.176 to 86.158 %); type: functional; settings: route po, time 5.5 months, 4015 h
[16] = Ratio of drug concentration in 5XFAD mouse brain to plasma at 1200 ppm administered as rodent chow for 180 days; type: ADME, cell-free; settings: brain and plasma, route po, time 180 day, read-out: BPR
Mus musculus [17] = assay: Effect on APP processing pathway in wildtype mouse assessed as ADAM10 protein signal intensity in cortex at 1200 ppm administered as rodent starting from 1.5 months and measured after 7 months (reference value: 37.275 to 230.211 %); type: functional; settings: route po, time 5.5 months, 4015 h
[18] = Half-life in dog at 1.00 mg/kg, iv administered as single dose; type: ADME, organism-based, Canis lupus familiaris; settings: in vivo
[19] = Toxicity in wildtype mouse assessed as number of platform entry at 1200 ppm administered as rodent chow for 10 to 24 weeks by Morris water maze test (reference value: 0 to 5); settings: in vivo, po, time 10-24 weeks
[20] = biological target: Protein kinase C theta type (Homo sapiens, UniProt Q04759); assay: Inhibition of PRKCQ (unknown origin)
Sequence of Protein kinase C theta type (Q04759 whole entry): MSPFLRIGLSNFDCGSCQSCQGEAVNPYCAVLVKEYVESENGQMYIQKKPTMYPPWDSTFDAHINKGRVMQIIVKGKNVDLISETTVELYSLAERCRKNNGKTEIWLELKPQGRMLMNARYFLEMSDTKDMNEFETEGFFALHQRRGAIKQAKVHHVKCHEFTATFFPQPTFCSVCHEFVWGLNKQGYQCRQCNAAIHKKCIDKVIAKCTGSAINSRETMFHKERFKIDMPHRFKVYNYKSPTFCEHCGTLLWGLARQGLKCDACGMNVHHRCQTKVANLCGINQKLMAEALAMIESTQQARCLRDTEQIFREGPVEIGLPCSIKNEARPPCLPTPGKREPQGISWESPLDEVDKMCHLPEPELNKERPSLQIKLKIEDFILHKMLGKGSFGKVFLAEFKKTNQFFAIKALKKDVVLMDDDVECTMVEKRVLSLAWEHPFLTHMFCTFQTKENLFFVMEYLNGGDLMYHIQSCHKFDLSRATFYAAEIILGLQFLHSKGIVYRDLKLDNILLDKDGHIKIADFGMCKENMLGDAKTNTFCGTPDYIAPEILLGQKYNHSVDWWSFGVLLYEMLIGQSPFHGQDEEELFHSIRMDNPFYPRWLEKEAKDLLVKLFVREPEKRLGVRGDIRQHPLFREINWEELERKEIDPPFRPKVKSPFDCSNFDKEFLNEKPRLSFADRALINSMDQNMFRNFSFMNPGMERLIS

Ephrin type-B receptor 3 = Ephrin type-B receptor 3 (Homo sapiens, UniProt P54753); assay: Inhibition of EPHB3 (unknown origin)
Sequence of Ephrin type-B receptor 3 (P54753 whole entry): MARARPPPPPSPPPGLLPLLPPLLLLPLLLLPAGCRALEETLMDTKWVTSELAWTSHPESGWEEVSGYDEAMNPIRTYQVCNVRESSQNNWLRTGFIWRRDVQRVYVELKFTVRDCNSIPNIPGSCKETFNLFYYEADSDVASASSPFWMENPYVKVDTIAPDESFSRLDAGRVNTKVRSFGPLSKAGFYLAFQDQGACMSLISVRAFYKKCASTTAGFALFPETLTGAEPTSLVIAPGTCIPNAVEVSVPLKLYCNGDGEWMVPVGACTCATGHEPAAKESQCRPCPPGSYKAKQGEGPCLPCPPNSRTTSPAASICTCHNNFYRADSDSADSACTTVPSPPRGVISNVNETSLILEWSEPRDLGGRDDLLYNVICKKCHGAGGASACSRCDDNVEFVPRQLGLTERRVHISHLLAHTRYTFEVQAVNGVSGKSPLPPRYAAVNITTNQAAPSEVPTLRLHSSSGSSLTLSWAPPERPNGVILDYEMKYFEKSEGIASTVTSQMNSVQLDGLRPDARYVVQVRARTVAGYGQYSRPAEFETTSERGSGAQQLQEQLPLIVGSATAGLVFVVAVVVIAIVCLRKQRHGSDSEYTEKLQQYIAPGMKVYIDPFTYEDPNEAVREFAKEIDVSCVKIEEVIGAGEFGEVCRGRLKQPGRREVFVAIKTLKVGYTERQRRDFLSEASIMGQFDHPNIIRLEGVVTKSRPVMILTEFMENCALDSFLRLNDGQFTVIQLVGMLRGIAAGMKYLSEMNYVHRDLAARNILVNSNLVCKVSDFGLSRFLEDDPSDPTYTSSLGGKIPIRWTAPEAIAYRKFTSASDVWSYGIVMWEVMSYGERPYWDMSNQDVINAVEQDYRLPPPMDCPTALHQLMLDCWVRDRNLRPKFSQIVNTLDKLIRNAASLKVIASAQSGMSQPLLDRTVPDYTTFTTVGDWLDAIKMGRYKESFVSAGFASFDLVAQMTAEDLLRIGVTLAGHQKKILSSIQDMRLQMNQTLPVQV

[21] = biological target: Cytoplasmic tyrosine-protein kinase BMX (Homo sapiens, UniProt P51813); assay: Inhibition of BMX (unknown origin)
Sequence of Cytoplasmic tyrosine-protein kinase BMX (P51813 whole entry): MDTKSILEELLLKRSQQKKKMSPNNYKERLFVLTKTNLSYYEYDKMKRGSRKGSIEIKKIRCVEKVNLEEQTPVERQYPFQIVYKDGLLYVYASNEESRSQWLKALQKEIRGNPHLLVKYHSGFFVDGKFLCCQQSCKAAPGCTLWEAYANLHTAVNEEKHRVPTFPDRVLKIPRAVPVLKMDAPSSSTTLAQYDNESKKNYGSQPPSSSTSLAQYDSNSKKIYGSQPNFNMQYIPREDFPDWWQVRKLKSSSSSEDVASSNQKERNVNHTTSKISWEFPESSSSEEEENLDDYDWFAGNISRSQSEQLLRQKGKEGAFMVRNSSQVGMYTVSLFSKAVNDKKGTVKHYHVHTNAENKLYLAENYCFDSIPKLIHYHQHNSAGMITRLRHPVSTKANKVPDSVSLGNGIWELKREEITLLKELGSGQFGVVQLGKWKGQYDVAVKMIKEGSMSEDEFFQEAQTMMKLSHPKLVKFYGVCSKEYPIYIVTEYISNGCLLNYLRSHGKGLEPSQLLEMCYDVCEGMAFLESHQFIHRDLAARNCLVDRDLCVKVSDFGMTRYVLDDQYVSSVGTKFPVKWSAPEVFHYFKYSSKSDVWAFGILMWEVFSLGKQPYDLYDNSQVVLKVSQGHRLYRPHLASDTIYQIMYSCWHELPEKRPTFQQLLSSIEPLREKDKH

Mus musculus [22] = assay: Antialzheimer activity in 5XFAD mouse assessed as number of plaques per FOV in somatosensory cortex at 75 ppm administered as rodent chow starting from 1.5 months and measured after 5 months by immunolabeling based confocal microscopic analysis (reference value: 22 to 91); type: functional; settings: route po, time 3.5 months, 2555 h
Procedure, shortened: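 5xFAD mice ate AIN-76A chow with 75 ppm PLX3397, or control chow, from 1.5 to 5 months of age. Sections of retrosplenial and somatosensory cortex were stained with Thio-S and immunolabeled for IBA1, then imaged by confocal microscopy. n = 4–5 per group; two-tailed independent t-test; mean ± SEM.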

Sequence of Beta-adrenergic receptor kinase 1 (P25098 whole entry): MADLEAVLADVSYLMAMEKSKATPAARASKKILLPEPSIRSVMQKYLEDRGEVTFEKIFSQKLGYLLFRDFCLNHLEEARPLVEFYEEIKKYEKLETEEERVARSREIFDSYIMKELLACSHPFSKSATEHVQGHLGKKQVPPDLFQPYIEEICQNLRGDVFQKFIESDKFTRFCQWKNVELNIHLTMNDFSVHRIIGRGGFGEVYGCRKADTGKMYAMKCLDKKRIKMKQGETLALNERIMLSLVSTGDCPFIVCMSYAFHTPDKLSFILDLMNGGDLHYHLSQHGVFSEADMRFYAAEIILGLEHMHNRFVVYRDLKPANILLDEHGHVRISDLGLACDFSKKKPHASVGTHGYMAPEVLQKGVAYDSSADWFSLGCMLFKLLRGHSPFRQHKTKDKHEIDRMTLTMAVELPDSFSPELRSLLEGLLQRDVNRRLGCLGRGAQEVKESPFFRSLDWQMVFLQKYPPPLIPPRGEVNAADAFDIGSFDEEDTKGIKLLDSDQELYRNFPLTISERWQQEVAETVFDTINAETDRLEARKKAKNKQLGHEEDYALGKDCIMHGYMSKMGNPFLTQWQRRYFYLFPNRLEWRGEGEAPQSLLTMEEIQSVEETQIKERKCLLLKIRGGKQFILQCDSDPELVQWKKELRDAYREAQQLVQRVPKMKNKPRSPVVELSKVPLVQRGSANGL

With COc1ncc(F)cc1CNc1ccc(Cc2c[nH]c3ncc(C)cc23)c(F)n1 [PLX-5622] the IC50 [1] was > 1000 nM, the IC50 [2] was > 1000 nM and the bioavailability [3] was 34%. For the same compound, the Activity [4] was 10.895 RPKM, the Activity [5] was 68.459% and the IC50 [6] was > 1000 nM. It also gave an Activity [7] of 269, an Activity (Mus musculus [8]) of 25 and an Activity [9] of 11.055 RPKM. The IC50 [10] was > 1000 nM, the AUC(0-inf) [11] was 5110 ng·h/mL and the Activity (Mus musculus [12]) was 0. The IC50 [13] was > 1000 nM, the IC50 [14] was > 1000 nM and the Activity [15] was 85.99%. The Kp at 4320 h [16] was 0.26, the Activity (Mus musculus [17]) was 59.835% and the half-life [18] was 15 h. The Activity [19] was 1, the IC50 [20] was > 1000 nM and the IC50 (Ephrin type-B receptor 3) was > 1000 nM. For the same compound, the IC50 [21] was > 1000 nM.
In the case of FC(F)(F)c1ccc(CNc2ccc(Cc3c[nH]c4ncc(Cl)cc34)cn2)cn1 [PEXIDARTINIB], the Activity (Mus musculus [22]) is reported as 31.
